According to ChEMBL document CHEMBL4513216, “Probing the Open Global Health Chemical Diversity Library for Multistage-Active Starting Points for Next-Generation Antimalarials” (ACS Infect Dis, 2020):

Experiment: Toxicity liver stage against HepG2, at 10uM
Format: cell-based
Parameters: test concentration 10 uM, cell line HepG2-A16-CD81EGFP
Settings: human, HepG2-A16-CD81EGFP cells; read-out: INHIBITION
Outline: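 Uninfected HepG2-A16-CD81EGFP cells, 3 × 10^3 per well, 1536-well, plated on prespotted compound at 10 μM final, parasite-free screening media added to match infected plates; puromycin 10 μM positive, DMSO 0.5% negative; run in parallel with 48 h PbLuc assay at 37 °C, 5% CO2; viability by CellTiter-Glo luminescence, normalized to controls.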

| SMILES | cytotoxicity at 10 µM [%] |
| --- | --- |
| Cc1ccc(Cl)cc1N1CCN(CC(=O)NC(C)c2ccco2)CC1 (stereo not drawn) | 5.89 |
| CN(Cc1csc(-c2cccs2)n1)CC(O)CO (stereo not drawn) | -0.712 |
| CCC(CN1CCCC1)NC(=O)C1(c2cccc(F)c2)CC1 (stereo not drawn) | -5.72 |
| CCOc1ccc2[nH]c(=O)c(CN3CCC(N4CCCC4)CC3)cc2c1 | -7.83 |
| O=C(O)c1cc(-c2ccncc2)cc(S(=O)(=O)N2CCCCCC2)c1 | 2.05 |
| O=C(O)C[C@@H]1CCN(C(=O)c2cccs2)C[C@@H]1CCN1CCCCC1 | 2.4 |
| CC(C)[C@H](NS(C)(=O)=O)C(=O)NCc1cc(-c2cccc(Cl)c2)nn1C | -5.47 |
| CCOC(=O)c1coc(N2CCN(Cc3cc(C)cc(C)c3)C(=O)C2)n1 | 4.24 |
| Cc1ccc(-c2ccnc(NC(C)c3c(C)n[nH]c3C)n2)c(C)n1 (stereo not drawn) | 4.51 |
| CCOc1ncccc1-c1cc2c(cc1C(N)=O)OCO2 | -0.421 |
| Cc1c(C(=O)N2CCC3(CCCNC3=O)C2)sc2nc[nH]c(=O)c12 (stereo not drawn) | -10.7 |
| COCc1nc2ncc3c(=O)n(-c4ccc(C(C)=O)cc4)ccc3n2n1 | -7.03 |
| O=C(NCc1ccc2c(c1)OCO2)N1CCCC2(C1)OCCO2 | 3.07 |
| Cc1nn(C)c2c(N3CCN(C(=O)C(C)C)CC3)ncnc12 | 6.78 |
| CN(C)C(=O)CN1CCc2ncnc(N(C)C)c2CC1 | -93.2 |
| Cc1[nH]c2ccccc2c1-c1ccnc(N[C@@H](C)CO)n1 | -6.52 |
| c1coc(CN2C[C@H](OCC3CCOCC3)[C@H]3COC[C@H]32)c1 | 0.127 |
| Cc1nc(C)n(CC2CCCN(CCNC(=O)OC(C)(C)C)C2)n1 (stereo not drawn) | 1.08 |
| Cc1cc(S(=O)(=O)NCC(O)c2sccc2C)ccc1F (stereo not drawn) | -1.81 |
| CCOc1ccccc1C(CC(=O)Nc1ccccc1)NC(C)=O (stereo not drawn) | -2.86 |
| CNC(=O)c1ccc(S(=O)(=O)NCc2cccnc2N(C)C)cc1 | 1.59 |
| Cc1noc(C)c1CN(C)C(=O)C1CCCc2ccccc21 (stereo not drawn) | 2.45 |

| SMILES | cytotoxicity at 10 µM [%] |
| --- | --- |
| Cc1nc(C(=O)N2CCC(Cc3cnc4[nH]ccc4c3)C2)co1 (stereo not drawn) | 9.36 |
| Cc1cc(C)n(CC(=O)N2CCC(NS(=O)(=O)c3ccccc3)CC2)n1 | 4.59 |
| Cc1ccc(CN2CCC(n3cc(CN4CCC(O)CC4)nn3)CC2)s1 | -3.53 |
| Cc1ccc(NC2CCN(C(=O)c3cnc(C)s3)CC2)nn1 | 2.48 |
| Cc1ccc(CN2CCN(C(=O)c3ccc(CO)cc3)C(C)C2=O)cc1 (stereo not drawn) | 6.42 |
| CCn1c(CN(C)C)nnc1C1CCN(Cc2cccc(F)c2F)CC1 | 1.49 |
| Cc1ccccc1CN1CCNC(=O)C1CC(=O)NCC1CCCCC1 (stereo not drawn) | -8.77 |
| CCc1nnc(C2Cc3ccccc3CN2Cc2cc(C)on2)o1 (stereo not drawn) | -7.77 |
| Cc1ccc(C(O)CNC(=O)NCc2c(C)cc(C)[nH]c2=O)cc1 (stereo not drawn) | -3.9 |
| CCCNc1ncc(CN2C[C@@H]3CC[C@H]2CN(C2CCOCC2)C3)cn1 | -7.84 |
| COCCn1cc(C(=O)N2CCCC2c2cccs2)c2ccccc21 (stereo not drawn) | 23.7 |
| Cc1cc(C(=O)Nc2ccc3oc(=O)n(CCN(C)C)c3c2)c(C)o1 | -2.22 |
| COC1CCN(C(=O)C2CC(=O)N(c3ccccc3Br)C2)CC1 (stereo not drawn) | -3.57 |
| CSCCC1c2nc[nH]c2CCN1Cc1cc(Cl)ccc1O (stereo not drawn) | 23.3 |
| O=C(NCC1CCOCC1)[C@H]1C[C@@H]2CCN(Cc3ccccc3)C[C@H]2O1 | 1.03 |
| O=S(=O)(C1CC1)N1CC[C@]2(C[C@@H](Oc3ncccc3F)CO2)C1 | -74.1 |
| CCn1ccnc1CN(C)c1cc(N(C)C)ncn1 | -42.1 |
| CC(c1nnc(-c2cccs2)o1)N1CCc2cncnc2C1 (stereo not drawn) | 6.37 |
| CC(C)n1cnnc1CCNCc1cn(CCC(N)=O)c2ccccc12 | -3.81 |
| O=C1C(n2nnc(-c3ccsc3)n2)CCN1CC(F)(F)F (stereo not drawn) | 0.519 |
| O=C(NCc1ccco1)[C@H]1CC[C@@H]2[C@@H](CCN2Cc2cccnc2)O1 | -3.68 |
| Cc1nc(C2CCCN2C(=O)c2cc3c(s2)CCC3)no1 (stereo not drawn) | -6.82 |

| SMILES | cytotoxicity at 10 µM [%] |
| --- | --- |
| Cc1n[nH]cc1CNC1(c2ccc(Br)cc2)CC1 | 13.9 |
| c1csc(N2[C@H](Cn3cncn3)C[C@@H]3CNCC[C@@H]32)n1 | -142 |
| Cc1cnn(CC(=O)N(CC2CN(C)CCO2)c2nccs2)c1 (stereo not drawn) | 1.79 |
| O=C(Cc1n[nH]c2ccccc12)N1CCCCC1Cn1cccn1 (stereo not drawn) | -14.8 |
| CC(C(=O)N1CCN(c2ccc(F)cc2)CC1)n1cc(Br)cn1 (stereo not drawn) | 9.35 |
| Cc1cn2nc(N3CCN(Cc4cc(C)on4)CC3)sc2n1 | -12.1 |
| O=C1CC(c2ccccc2F)c2c(n(C3CCCC3)[nH]c2=O)N1 (stereo not drawn) | -5.07 |
| CCc1nc(CN(CC(N)=O)C(C)C)cs1 | -8.62 |
| CC(C)CN(C)S(=O)(=O)c1ccc(Cl)cc1C#N | -47.2 |
| CCc1ccc2c(C3CN(C(C)=O)C3)ncn2c1 | 2.16 |
| O=C(Cc1ccccn1)N1CCC2(CC1)CN(c1ncccn1)CCO2 | -74.3 |
| Cc1ccc(C(CCNCCN(C)C)C2CCOC(C)(C)C2)cc1 (stereo not drawn) | 3.46 |
| CN1C[C@@H]2C[C@H](C(=O)Nc3cccnc3)[C@H](C1)O2 | -71.1 |
| O=C(CC1CCCC1)N1CCCC1c1nc(O)cc(-c2ccccn2)n1 (stereo not drawn) | -3.73 |
| CCCS(=O)(=O)N1C[C@@H](c2ccccc2)[C@@]2(CCNC2=O)C1 | -109 |
| CCC(C)NC(=O)CCNC(=O)Nc1ccc(-n2cncn2)c(F)c1 (stereo not drawn) | -0.22 |
| COc1cccc(-c2n[nH]cc2CNC2CCC(O)CC2)c1 (stereo not drawn) | -0.874 |
| Cc1nc(-c2ccoc2)n(CC(=O)N(C)CC(C)C)c1C | -4.5 |
| COc1cccc2c3c(c(=O)[nH]c12)CCC(C)(C)O3 | -1.43 |
| c1ccc(CN2C[C@@H]3COC[C@]3(COCC3CCOCC3)C2)nc1 | -0.326 |
| COCC(=O)N1CCC(O)(CN2CCN(c3ccccc3)CC2)C1 (stereo not drawn) | -2.38 |
| Cc1cnc(N2CCC3(CCC(C(=O)NC(C)C)C3)CC2)nc1 (stereo not drawn) | -0.603 |

| SMILES | cytotoxicity at 10 µM [%] |
| --- | --- |
| COc1nc(C)c(C(=O)N2CCc3[nH]nc(Cc4ccccc4)c3C2)s1 | -2.53 |
| COc1ccccc1-n1cc(C(=O)NCCn2nc(C)nc2C)cn1 | 9.27 |
| CCCc1n[nH]c(C2CN(C(=O)c3ccc(C)[nH]c3=O)CCO2)n1 (stereo not drawn) | 0.238 |
| CC(C)C1CN(S(=O)(=O)C2CC2)CCCN1Cc1ccc(F)cc1 (stereo not drawn) | 7.01 |
| O=C(c1c[nH]cn1)N1CCC(F)(F)C2(CCN(c3cccc(F)c3)C2)C1 (stereo not drawn) | 9.58 |
| Cc1nc(CN2C[C@@H]3COC[C@]3(COCC(=O)N(C)C)C2)cs1 | 1.41 |
| Cc1noc(C)c1CN1CCC(NC(=O)OC(C)(C)C)CC1 | 6.27 |
| Cn1cc(Cl)cc1C(=O)N1CCC2(CCCN(CC3CC3)C2=O)C1 (stereo not drawn) | 1.96 |
| CO[C@H]1CN(Cc2ccc(C)o2)[C@@H]2CCCO[C@H]12 | -144 |
| CCc1nc(CN(C(C)=O)C2CCN(Cc3cnc(C)cn3)C2)no1 (stereo not drawn) | -4.51 |
| CC(=O)c1c(F)cccc1N1CCC(CS(N)(=O)=O)CC1 | -7.79 |
| CC(=O)c1cccc(NC(=O)CN2CCCCC2C)c1 (stereo not drawn) | -0.684 |
| CCCn1cc(C(=O)N2CCCC(c3nccn3CCOC)C2)c(C)n1 (stereo not drawn) | 0.00455 |
| O=C(CNCCn1cccn1)NCC1(c2ccccc2)CC1 | 3.15 |
| COCCN(C)C(=O)Cn1cccc(OC)c1=O | -14.8 |
| CCN(Cc1cc(Cl)c(O)c(OC)c1)Cc1nc(COC)no1 | 1.29 |
| CN1CCC(Cc2nc(-c3cnccn3)n(Cc3ccccc3)n2)CC1 | 1.21 |
| COc1cccc(S(=O)(=O)N2CCCc3c(OC)nn(C)c3C2)c1 | -120 |
| Cc1ccc2c(c1C)OCC2NCc1cccc(C#N)c1 (stereo not drawn) | 9.91 |
| CCn1nc(C)c(CCNC(=O)C2CCCN(C(=O)COC)C2)c1C (stereo not drawn) | -0.367 |
| CN(Cc1nc2ccsc2c(=O)[nH]1)CC1CCCCC1 | -1.05 |
| CC(C)C1C(=O)NCCN1C(=O)CCCc1nc(C(C)(C)C)no1 (stereo not drawn) | -3.53 |

| SMILES | cytotoxicity at 10 µM [%] |
| --- | --- |
| CN(Cc1ccccc1)C(=O)CCN1C[C@H](C2CC2)[C@@H](N(C)C)C1 | -1.21 |
| COCC(=O)N1CC(c2n[nH]cc2C)C1 | -2.76 |
| CC(C)(C)S(=O)(=O)CCNC(=O)NCCCc1cccc(F)c1 | 17 |
| NC(=O)c1cnn2c1NCC(CNCC1(c3ccccc3)CCCC1)C2 (stereo not drawn) | -7.38 |
| CNc1nc2c(c(C(=O)N3CCCC3)n1)CN(Cc1cc(C)no1)CC2 | -103 |
| Cc1ccc(CN(Cc2cc(=O)n3cccc(C)c3n2)C(C)C)o1 | 7.65 |
| CCn1c(C)cc(C(=O)NCc2ccc(CS(C)(=O)=O)cc2)c1C | -16.9 |
| O=C1[C@@H]2C[C@H](O)CCN2C(=O)CN1CCSc1ccccn1 | -2.96 |
| O=C1CCc2cc(S(=O)(=O)NCc3cc4n(n3)CCCNC4)ccc2N1 | -5.38 |
| Cc1cc(CN2CCc3nc(N4CCOCC4)nc(O)c3CC2)c(C)s1 | 6.3 |
| CNc1nc(C2CCCN2C(C)=O)nc2c1CN(C1CCCC1)CC2 (stereo not drawn) | -9.44 |
| CCCC(C)CS(=O)(=O)NCc1cccnc1N(C)C (stereo not drawn) | 2.96 |
| CCN(CC)C(C(=O)NCc1ccc(N2CCCC2)nc1)C(C)C (stereo not drawn) | -8.08 |
| COCC(=O)N1CCN(C(=O)C2(c3ccc(C)c(OC)c3)CC2)CC1 | -8.19 |
| CS(=O)(=O)N1CCOC2(CCN(c3nccs3)CC2)c2ccccc21 | 1.18 |
| CN(Cc1nnc(C2CC2)o1)Cc1ccccc1N1CCOCC1 | -7.83 |
| COc1ccc(CNC(=O)Cc2csc(C(C)=O)c2)cc1 | 4.95 |
| CC(C)c1nc(CN(C)C2CCN(CCS(C)(=O)=O)C2)no1 (stereo not drawn) | -13.4 |
| CCN(CCNCc1ccc(C#N)cc1)C1CC1 | -6.54 |
| CC(CNC(=O)c1cc(-n2cccn2)ccn1)Cn1ccnc1 (stereo not drawn) | -3.43 |
